Assay results: ChEMBL document CHEMBL1926628, “Febrifugine analogue compounds: synthesis and antimalarial evaluation” (Bioorg Med Chem, 2012)

Legend:
[1] = Therapeutic index, ratio of MTD for Sprague-Dawley rat to MCD for blood stage of Plasmodium berghei NK65; conditions: read-out: TI
Procedure, shortened: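 MCD (minimum clearance dose) comes from rodents infected with blood-stage P. berghei NK65, dosed orally except artesunate, which was given iv. MTD (maximum tolerated dose) comes from Sprague–Dawley rats. Both are in mg/kg. Therapeutic index is MTD divided by MCD.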

Plasmodium falciparum [2] = assay: Antimalarial activity against chloroquine-resistant Plasmodium falciparum TM6 infected in human A positive erythrocytes assessed as inhibition of [G-3H]-hypoxanthine uptake after 24 hrs by liquid scintillation counting; type: functional, organism-based; conditions: TM6, 24 h
Plasmodium falciparum [3] = assay: Antimalarial activity against chloroquine-resistant Plasmodium falciparum K1 infected in human A positive erythrocytes assessed as inhibition of [G-3H]-hypoxanthine uptake after 24 hrs by liquid scintillation counting; type: functional, organism-based; conditions: K1, 24 h
Plasmodium falciparum [4] = assay: Antimalarial activity against chloroquine-resistant Plasmodium falciparum FVO infected in Aotus monkey assessed as cure rate at 8 mg/kg, po qd for 3 days; type: functional
Procedure, shortened: (§1)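 Aotus monkeys carrying chloroquine-resistant P. falciparum FVO were dosed orally once daily for 3 days at 2, 4, 8 or 16 mg/kg/day. Dosing began the day after parasitemia reached approximately 5,000 organisms per mm³. Cure means parasitemia cleared with no recrudescence. Cure rate is animals cured over total tested.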

Plasmodium falciparum [5] = assay: Antimalarial activity against Plasmodium falciparum PH3 infected in human A positive erythrocytes assessed as inhibition of [G-3H]-hypoxanthine uptake after 24 hrs by liquid scintillation counting; type: functional, organism-based; conditions: PH3, 24 h
Plasmodium falciparum [6] = assay: Antimalarial activity against chloroquine-resistant Plasmodium falciparum FVO infected in Aotus monkey assessed as cure rate at 4 mg/kg, po qd for 3 days; type: functional; procedure, shortened: as §1
Plasmodium berghei [7] = assay: Antimalarial activity against blood stage of Plasmodium berghei NK65 infected in po dosed rat assessed as minimum curative dose; type: functional
Procedure, shortened: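 Rodents infected with blood-stage Plasmodium berghei NK65 were dosed by the route given in each line. Read-out was the minimum clearance dose (MCD), the lowest dose clearing parasites, reported in mg/kg. Method follows earlier reports.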

Plasmodium falciparum [8] = assay: Antimalarial activity against Plasmodium falciparum TM4 infected in human A positive erythrocytes assessed as inhibition of [G-3H]-hypoxanthine uptake after 24 hrs by liquid scintillation counting; type: functional, organism-based; conditions: TM4, 24 h
Plasmodium falciparum [9] = assay: Antimalarial activity against chloroquine-resistant Plasmodium falciparum VS/1 infected in human A positive erythrocytes assessed as inhibition of [G-3H]-hypoxanthine uptake after 24 hrs by liquid scintillation counting; type: functional; conditions: VS/1, 24 h
Plasmodium falciparum [10] = assay: Antimalarial activity against Plasmodium falciparum Dd2 infected in human A positive erythrocytes assessed as inhibition of [G-3H]-hypoxanthine uptake after 24 hrs by liquid scintillation counting; type: functional, organism-based; conditions: Dd2, 24 h
Plasmodium falciparum [11] = assay: Antimalarial activity against chloroquine-sensitive Plasmodium falciparum 3D7 infected in human A positive erythrocytes assessed as inhibition of [G-3H]-hypoxanthine uptake after 24 hrs by liquid scintillation counting; type: functional, organism-based; conditions: 3D7, 24 h
Plasmodium falciparum [12] = assay: Antimalarial activity against chloroquine-resistant Plasmodium falciparum FVO infected in Aotus monkey assessed as cure rate at 16 mg/kg, po qd for 3 days; type: functional; procedure, shortened: as §1
Plasmodium falciparum [13] = assay: Antimalarial activity against chloroquine-resistant Plasmodium falciparum FVO infected in Aotus monkey assessed as cure rate at 2 mg/kg, po qd for 3 days; type: functional; procedure, shortened: as §1
[14] = Acute toxicity in po dosed Sprague-Dawley rat assessed as maximum tolerated dose; type: organism-based; conditions: in vivo
Plasmodium berghei [15] = assay: Antimalarial activity against blood stage of Plasmodium berghei NK65 infected in po dosed rat assessed as inhibition of parasite growth; type: functional
Procedure, shortened: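 Blood-stage Plasmodium berghei NK65 infection in rodents. Compounds were given by the route stated in each line. ED50 is the dose in mg/kg giving 50% parasite growth inhibition relative to the untreated blank control. Procedure follows earlier reports.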

CCO[C@H]1CCN[C@@H]1C(=O)Cn1cnc2cccc(F)c2c1=O
selectivity ratio [1]: 132
IC50 (Plasmodium falciparum [2]): 0.17 nM
IC50 (Plasmodium falciparum [3]): 0.24 nM
Activity (Plasmodium falciparum [4]): 100%
IC50 (Plasmodium falciparum [5]): 0.18 nM
Activity (Plasmodium falciparum [6]): 67%
MCD (Plasmodium berghei [7]): 1.9 mg/kg
IC50 (Plasmodium falciparum [8]): 0.22 nM
IC50 (Plasmodium falciparum [9]): 0.25 nM
IC50 (Plasmodium falciparum [10]): 0.26 nM
IC50 (Plasmodium falciparum [11]): 0.21 nM
Activity (Plasmodium falciparum [12]): 100%
Activity (Plasmodium falciparum [13]): 50%
MTD [14]: 250 mg/kg
ED50 (Plasmodium berghei [15]): 0.31 mg/kg

CC(C)O[C@H]1CCN[C@@H]1C(=O)Cn1cnc2cccc(C(F)(F)F)c2c1=O
selectivity ratio [1]: 104
IC50 (Plasmodium falciparum [2]): 0.31 nM
IC50 (Plasmodium falciparum [3]): 0.61 nM
IC50 (Plasmodium falciparum [5]): 0.54 nM
MCD (Plasmodium berghei [7]): 2.4 mg/kg
IC50 (Plasmodium falciparum [8]): 0.39 nM
IC50 (Plasmodium falciparum [9]): 0.68 nM
IC50 (Plasmodium falciparum [10]): 0.78 nM
IC50 (Plasmodium falciparum [11]): 0.36 nM
MTD [14]: 250 mg/kg
ED50 (Plasmodium berghei [15]): 0.23 mg/kg

OC(c1cc(C(F)(F)F)nc2c(C(F)(F)F)cccc12)C1CCCCN1 (stereo not given) [MEFLOQUINE]
selectivity ratio [1]: 61
MCD (Plasmodium berghei [7]): 9.9 mg/kg
ED50 (Plasmodium berghei [15]): 1.1 mg/kg

O=C(C[C@@H]1NCCC[C@H]1O)Cn1cnc2ccccc2c1=O [FEBRIFUGINE]
selectivity ratio [1]: 3
IC50 (Plasmodium falciparum [2]): 3.1 nM
IC50 (Plasmodium falciparum [3]): 2 nM
MCD (Plasmodium berghei [7]): 12 mg/kg
IC50 (Plasmodium falciparum [8]): 5.4 nM
IC50 (Plasmodium falciparum [9]): 4.2 nM
IC50 (Plasmodium falciparum [10]): 2.1 nM
MTD [14]: 35 mg/kg
ED50 (Plasmodium berghei [15]): 2.3 mg/kg

O=C(Cn1cnc2cccnc2c1=O)[C@H]1NCC[C@H]1O
IC50 (Plasmodium falciparum [2]): 13.2 nM
IC50 (Plasmodium falciparum [3]): 19.8 nM
IC50 (Plasmodium falciparum [5]): 11.4 nM
IC50 (Plasmodium falciparum [8]): 32.7 nM
IC50 (Plasmodium falciparum [9]): 28.7 nM
IC50 (Plasmodium falciparum [10]): 21.9 nM
IC50 (Plasmodium falciparum [11]): 16.3 nM

O=C(Cn1cnc2cccc(C(F)(F)F)c2c1=O)[C@@H]1NCC[C@H]1O
IC50 (Plasmodium falciparum [2]): 2.7 nM
IC50 (Plasmodium falciparum [3]): 4.8 nM
IC50 (Plasmodium falciparum [5]): 3.4 nM
IC50 (Plasmodium falciparum [8]): 7.3 nM
IC50 (Plasmodium falciparum [9]): 11 nM
IC50 (Plasmodium falciparum [10]): 6.1 nM
IC50 (Plasmodium falciparum [11]): 2.6 nM

O=C(Cn1cnc2cccnc2c1=O)[C@@H]1NCC[C@H]1O
IC50 (Plasmodium falciparum [2]): 2 nM
IC50 (Plasmodium falciparum [3]): 3.3 nM
IC50 (Plasmodium falciparum [5]): 1 nM
IC50 (Plasmodium falciparum [8]): 4 nM
IC50 (Plasmodium falciparum [9]): 3.7 nM
IC50 (Plasmodium falciparum [10]): 2.4 nM
IC50 (Plasmodium falciparum [11]): 1.9 nM

O=C(Cn1cnc2ccccc2c1=O)[C@H]1NCC[C@@H]1O
selectivity ratio [1]: 10
IC50 (Plasmodium falciparum [2]): 3.1 nM
IC50 (Plasmodium falciparum [3]): 3.9 nM
IC50 (Plasmodium falciparum [5]): 1.4 nM
MCD (Plasmodium berghei [7]): 9.9 mg/kg
IC50 (Plasmodium falciparum [8]): 7.9 nM
IC50 (Plasmodium falciparum [9]): 5.6 nM
IC50 (Plasmodium falciparum [10]): 4.5 nM
IC50 (Plasmodium falciparum [11]): 2.8 nM
MTD [14]: 100 mg/kg
ED50 (Plasmodium berghei [15]): 1.7 mg/kg
